Reference: ChEMBL document CHEMBL4765234 (J Med Chem, 2016)
pEC50, pKi: −log10 of the molar value. Calls of active or inactive are those of the source. No cut-off for these calls is given here.

How the values were obtained:
[1] = target: T1, Free fatty acid receptor 1 (Homo sapiens, UniProt O14842); test: Displacement of [3H]-TAK-875 from human recombinant full-length GPR40 expressed in human HEK293 cell membrane incubated for 2 hrs by solid scintillation counting method; type: cell membranes
[2] = target: T1, Free fatty acid receptor 1; test: Agonist activity at human recombinant full length GPR40 overexpressed in human HEK293 cells assessed as increase in intracellular calcium level measured over 3 mins by calcium 4 dye based FLIPR assay; type: functional, cell-based
How it was run: (§1)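 HEK293 cells overexpressing hGPR40 (25K/well) were cultured overnight in DMEM/F12 with 0.2% FBS and geneticin. Compound was tested at 40 μM–0.1 nM final (20-point, 1% DMSO), and FLIPR fluorescence was read over 3 min.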

[3] = target: T1, Free fatty acid receptor 1; test: Agonist activity at human recombinant full length GPR40 overexpressed in human HEK293 cells assessed as increase in intracellular calcium level measured over 3 mins by calcium 4 dye based FLIPR assay relative to 100 uM linoleic acid; type: functional, cell-based; conditions: filed as agonist; how it was run: as §1
[4] = target: T1, Free fatty acid receptor 1; test: Agonist activity at human recombinant full-length Prolink-tagged GPR40 fused with EA-tagged beta-arrestin expressed in human HEK293 cells assessed as induction of beta-arrestin recruitment measured after 90 mins by beta-galactosidase based PathHunter assay; type: cell-based
How it was run: (§2)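 PathHunter β-gal complementation. Cells were incubated overnight at 5000/well in medium with 1% heat-inactivated FBS. Compound was added as a 20-point 2-fold series from a top final of 100 μM (1% DMSO) for 90 min at 37 °C, followed by detection reagents and chemiluminescence read after 1 h at rt.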

[5] = target: T1, Free fatty acid receptor 1; test: Agonist activity at human recombinant full-length Prolink-tagged GPR40 fused with EA-tagged beta-arrestin expressed in human HEK293 cells assessed as induction of beta-arrestin recruitment measured after 90 mins by beta-galactosidase based PathHunter assay relative to control; type: cell-based; conditions: filed as agonist; how it was run: as §2
[6] = target: Free fatty acid receptor 1 (Mus musculus, UniProt Q76JU9); test: Agonist activity at Prolink-tagged mouse GPR40 fused with EA-tagged beta-arrestin expressed in human U2OS cells assessed as induction of beta-arrestin recruitment measured after 90 mins by beta-galactosidase based PathHunter assay; type: cell-based; how it was run: as §2
Sequence of Free fatty acid receptor 1 (Mus musculus, UniProt Q76JU9) (Q76JU9 whole entry, the tested form may be a part): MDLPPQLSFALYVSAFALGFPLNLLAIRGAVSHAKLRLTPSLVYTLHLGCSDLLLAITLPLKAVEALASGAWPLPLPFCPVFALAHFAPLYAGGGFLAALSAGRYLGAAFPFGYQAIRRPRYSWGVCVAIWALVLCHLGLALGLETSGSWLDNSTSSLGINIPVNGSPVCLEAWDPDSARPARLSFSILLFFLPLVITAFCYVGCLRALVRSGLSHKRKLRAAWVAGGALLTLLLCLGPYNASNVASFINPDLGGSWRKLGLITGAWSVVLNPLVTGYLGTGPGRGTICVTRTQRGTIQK

[7] = target: Free fatty acid receptor 1 (Mus musculus) (UniProt Q76JU9); test: Agonist activity at Prolink-tagged mouse GPR40 fused with EA-tagged beta-arrestin expressed in human U2OS cells assessed as induction of beta-arrestin recruitment measured after 90 mins by beta-galactosidase based PathHunter assay relative to control; type: cell-based; conditions: filed as agonist; how it was run: as §2
Sequence of Free fatty acid receptor 1 (Mus musculus) (Q76JU9 whole entry, the tested form may be a part): as above

[8] = target: Free fatty acid receptor 1 (Rattus norvegicus, UniProt Q8K3T4); test: Agonist activity at Prolink-tagged rat GPR40 fused with EA-tagged beta-arrestin expressed in human U2OS cells assessed as induction of beta-arrestin recruitment measured after 90 mins by beta-galactosidase based PathHunter assay; type: cell-based; how it was run: as §2
Sequence of Free fatty acid receptor 1 (Rattus norvegicus, UniProt Q8K3T4) (Q8K3T4 whole entry, the tested form may be a part): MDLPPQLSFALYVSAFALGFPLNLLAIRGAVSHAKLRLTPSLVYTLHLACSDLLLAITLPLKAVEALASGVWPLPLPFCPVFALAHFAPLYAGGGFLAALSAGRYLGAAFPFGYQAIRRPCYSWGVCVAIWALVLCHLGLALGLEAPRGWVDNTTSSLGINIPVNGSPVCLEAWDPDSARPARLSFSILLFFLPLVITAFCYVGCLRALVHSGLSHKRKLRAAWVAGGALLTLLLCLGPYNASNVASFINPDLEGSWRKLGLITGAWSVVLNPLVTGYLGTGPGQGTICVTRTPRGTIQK

[9] = target: Free fatty acid receptor 1 (Rattus norvegicus) (UniProt Q8K3T4); test: Agonist activity at Prolink-tagged rat GPR40 fused with EA-tagged beta-arrestin expressed in human U2OS cells assessed as induction of beta-arrestin recruitment measured after 90 mins by beta-galactosidase based PathHunter assay relative to control; type: cell-based; conditions: filed as agonist; how it was run: as §2
Sequence of Free fatty acid receptor 1 (Rattus norvegicus) (Q8K3T4 whole entry, the tested form may be a part): as above

[10] = target: T1, Free fatty acid receptor 1; test: Agonist activity at human recombinant full length GPR40 overexpressed in human HEK293 cells assessed as increase in inositol phosphate accumulation in presence of terbium cryptate-labeled anti IP1/d2-labelled IP1 measured after 120 mins by HTRF assay; type: functional, cell-based
How it was run: (§3)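 HEK293 hGPR40 cells (20K/well) were cultured overnight, washed, and held in IP1 stimulation buffer. IP-1 was measured by competitive HTRF immunoassay with terbium cryptate anti-IP1 mAb and d2-labelled IP1.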

[11] = target: T1, Free fatty acid receptor 1; test: Agonist activity at human recombinant full length GPR40 overexpressed in human HEK293 cells assessed as increase in inositol phosphate accumulation in presence of terbium cryptate-labeled anti IP1/d2-labelled IP1 measured after 120 mins by HTRF assay relative to AMG837; type: functional, cell-based; conditions: filed as agonist; how it was run: as §3
[12] = Protein binding in plasma (unknown origin) by equilibrium dialysis method; type: ADME, cell-free; conditions: human, read-out: PPB
How it was run: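 Plasma protein binding measured by equilibrium dialysis.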

[13] = target: T2, Peroxisome proliferator-activated receptor alpha (Homo sapiens) (UniProt Q07869); test: Displacement of [3H]-[…] from PPARalpha (unknown origin) expressed in baculovirus infected Sf9 insect cells upto 30 uM measured after 10 hrs by microbeta scintillation counting analysis; conditions: dose microM <=30, time 10.0 hrs
T2 sequence (whole entry): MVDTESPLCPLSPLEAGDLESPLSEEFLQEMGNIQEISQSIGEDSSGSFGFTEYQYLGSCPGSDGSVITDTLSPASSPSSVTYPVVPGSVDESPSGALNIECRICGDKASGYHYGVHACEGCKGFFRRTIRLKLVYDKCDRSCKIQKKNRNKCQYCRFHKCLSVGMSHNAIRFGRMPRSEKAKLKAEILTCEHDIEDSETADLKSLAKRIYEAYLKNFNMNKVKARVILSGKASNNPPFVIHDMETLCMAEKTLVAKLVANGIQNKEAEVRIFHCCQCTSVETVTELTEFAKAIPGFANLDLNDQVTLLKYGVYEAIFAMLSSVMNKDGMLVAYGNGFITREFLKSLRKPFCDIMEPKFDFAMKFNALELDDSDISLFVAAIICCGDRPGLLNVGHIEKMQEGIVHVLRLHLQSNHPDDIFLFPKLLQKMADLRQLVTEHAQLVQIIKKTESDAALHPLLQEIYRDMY
How it was run: (§4)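 Scintillation proximity assay. Sf9 lysates with baculovirus-expressed PPARα (0.3 μg), PPARδ (0.5 μg) or PPARγ (1.25 μg), each with RXRα, were bound via biotinylated DR2 oligo (0.126 nM) to streptavidin yttrium silicate beads. Buffer was HEPES pH 7.8 with KCl, MgCl2, DTT, CHAPS, 14% glycerol and salmon sperm DNA. A 3H reference agonist ligand was used, with 11 compound concentrations, for 10 h. Nonspecific binding was defined with 10000 nM unlabeled reference. Ki was derived from IC50.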

[14] = target: T3, Peroxisome proliferator-activated receptor delta (Homo sapiens) (UniProt Q03181); test: Displacement of [3H]-[…] from PPARdelta (unknown origin) expressed in baculovirus infected Sf9 insect cells upto 30 uM measured after 10 hrs by microbeta scintillation counting analysis; conditions: dose microM <=30, time 10.0 hrs; how it was run: as §4
T3 sequence (whole entry): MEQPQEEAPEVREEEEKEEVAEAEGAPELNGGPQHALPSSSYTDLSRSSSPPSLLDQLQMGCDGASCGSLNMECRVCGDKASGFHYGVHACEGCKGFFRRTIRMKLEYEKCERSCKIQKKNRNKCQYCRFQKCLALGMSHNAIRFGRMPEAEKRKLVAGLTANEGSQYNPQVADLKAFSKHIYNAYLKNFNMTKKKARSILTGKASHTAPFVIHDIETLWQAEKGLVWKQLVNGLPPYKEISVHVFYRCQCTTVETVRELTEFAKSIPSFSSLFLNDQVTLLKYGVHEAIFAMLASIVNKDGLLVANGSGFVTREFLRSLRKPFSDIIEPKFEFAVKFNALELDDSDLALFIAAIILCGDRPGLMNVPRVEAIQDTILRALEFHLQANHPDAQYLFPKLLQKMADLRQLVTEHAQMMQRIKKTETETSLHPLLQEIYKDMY

[15] = target: T4, Peroxisome proliferator-activated receptor gamma (Homo sapiens) (UniProt P37231); test: Displacement of [3H]-[…] from PPARgamma (unknown origin) expressed in baculovirus infected Sf9 insect cells upto 30 uM measured after 10 hrs by microbeta scintillation counting analysis; conditions: dose microM <=30, time 10.0 hrs; how it was run: as §4
T4 sequence (whole entry): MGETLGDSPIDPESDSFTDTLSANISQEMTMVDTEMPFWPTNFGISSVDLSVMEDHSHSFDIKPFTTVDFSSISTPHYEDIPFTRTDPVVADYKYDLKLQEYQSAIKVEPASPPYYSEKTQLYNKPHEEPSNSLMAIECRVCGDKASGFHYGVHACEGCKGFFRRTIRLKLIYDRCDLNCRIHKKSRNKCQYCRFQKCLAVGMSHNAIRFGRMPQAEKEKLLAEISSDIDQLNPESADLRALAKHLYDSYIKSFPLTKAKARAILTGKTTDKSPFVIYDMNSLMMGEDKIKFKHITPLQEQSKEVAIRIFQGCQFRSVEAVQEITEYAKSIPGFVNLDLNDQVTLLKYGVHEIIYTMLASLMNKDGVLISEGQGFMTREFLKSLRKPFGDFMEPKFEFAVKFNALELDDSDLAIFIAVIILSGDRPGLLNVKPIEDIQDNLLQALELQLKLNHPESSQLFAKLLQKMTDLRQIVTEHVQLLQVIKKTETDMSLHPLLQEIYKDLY

T1 sequence (O14842 whole entry): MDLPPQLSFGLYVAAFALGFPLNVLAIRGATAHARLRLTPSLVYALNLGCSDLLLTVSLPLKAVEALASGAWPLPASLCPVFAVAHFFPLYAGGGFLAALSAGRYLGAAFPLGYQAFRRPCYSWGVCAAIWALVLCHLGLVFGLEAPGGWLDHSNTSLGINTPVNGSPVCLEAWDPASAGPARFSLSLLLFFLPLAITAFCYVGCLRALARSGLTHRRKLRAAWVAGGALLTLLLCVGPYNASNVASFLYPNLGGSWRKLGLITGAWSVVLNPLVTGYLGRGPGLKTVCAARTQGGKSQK

Row | SMILES | pKi [1] | pEC50 [2] | Emax [3] [%] | pEC50 [4] | Emax [5] [%] | pEC50 [6] | Emax [7] [%] | pEC50 [8] | Emax [9] [%] | pEC50 [10] | Emax [11] [%] | fraction unbound [12] | Activity [13] | Activity [14] | Activity [15]
1 | CC#C[C@@H](CC(=O)O)c1ccc(OCc2ccc(CN3CCC4(C=Cc5ccccc54)CC3)c(Cl)c2)cc1 | 8.82 | 7.49 | 47 | 8.48 | 150 | 9.08 | 149 | 9.00 | 161 | 8.31 | 193 | < 0.01 | inactive | inactive | inactive
2 | CC#C[C@H](CC(=O)O)c1ccc(OCc2ccc(CN3CCC4(C=Cc5ccccc54)CC3)cc2)cc1 | 6.51 | 5.55 | 46 | 6.27 | 95 | 7.22 | 100 | 6.92 | 101 | 6.44 | 166 | < 0.01 | inactive | inactive | inactive
3 | CC#C[C@@H](CC(=O)O)c1ccc(OCc2cnc(CN3CCC4(C=Cc5ccccc54)CC3)s2)cc1 | 6.92 | 8.36 | 62 | 6.77 | 114 | 8.42 | 127 | 7.96 | 114 | 8.28 | 129 | < 0.01 | inactive | inactive | inactive
4 | O=C(O)CCc1ccc(OCc2ccc(CN3CCC4(C=Cc5ccccc54)CC3)cc2)cc1Cl | 6.70 | 6.85 | 59 | 6.13 | 133 | 6.96 | 116 | 6.27 | 108 | 7.07 | 265 | < 0.01 | inactive | inactive | inactive
5 | CC#C[C@@H](CC(=O)O)c1ccc(OCc2ccc(CN3CCC4(C=Cc5ccccc54)CC3)c(C(F)(F)F)c2)cc1 | 8.96 | 7.70 | 55 | 8.96 | 132 | 9.08 | 146 | 8.96 | 135 | 8.72 | 255 | < 0.01 | inactive | inactive | inactive
6 | CC#C[C@@H](CC(=O)O)c1ccc(OCc2ccc(CN3CCC4(C=Cc5ccccc54)CC3)cc2)cc1F | 7.89 | 7.74 | 60 | 7.44 | 118 | 8.25 | 120 | 7.80 | 115 | 7.85 | 156 | < 0.01 | inactive | inactive | inactive
7 | CC#C[C@@H](CC(=O)O)c1ccc(OCc2ccc(CN3CCC4(CC3)CN(C)c3c(Cl)cccc34)cc2)cc1 | 8.46 | 7.77 | 42 | 8.48 | 147 | 9.23 | 141 | 9.05 | 138 | 7.96 | 378 | < 0.01 | inactive | inactive | inactive
